The source made the active and inactive calls. The calls are words filed in the database; no cut-off is given here.
Legend:
CDK7/Cyclin H/MNAT1 [1] = molecular target: T1, CDK7/Cyclin H/MNAT1 (Homo sapiens, UniProt P50613); test: Inhibition of CDK7/CycH/MNAT1 (unknown origin) assessed as change in TR-FRET ratio using Cdk7/9tide as substrate and ATP by in vitro Adapta Eu kinase assay; format: protein-complex assay
Outline: (§1)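 Adapta Eu kinase assay run at ThermoFisher on CDK7/Cyclin H/MNAT1 with ATP at Km.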

[2] = molecular target: T2, von Hippel-Lindau disease tumor suppressor/Cyclin-dependent kinase 7 (Homo sapiens) (UniProt P50613+P40337); test: PROTAC activity at CDK7/VHL in human Jurkat cells assessed as degradation of CDK7 at 0.1 uM measured after 16 hrs incubation by immunoblot analysis relative to control; format: cell-based
Outline: (§2)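 Jurkat cells given VHL-recruiting compounds at 0.1 or 1 μM for 16 h. RIPA lysis, BCA normalization, 4–20% SDS-PAGE, nitrocellulose transfer. CDK7 (1:1000) and β-actin probed overnight at 4 °C, IRDye secondaries, Odyssey detection. Quantified against control, mean ± SEM from three independent biological replicates.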

[3] = molecular target: T2, von Hippel-Lindau disease tumor suppressor/Cyclin-dependent kinase 7 (Homo sapiens); test: PROTAC activity at CDK7/VHL in human Jurkat cells assessed as degradation of CDK7 at 1 uM measured after 16 hrs incubation by immunoblot analysis relative to control; format: cell-based; outline: as §2
[4] = molecular target: T3, Protein cereblon/Cyclin-dependent kinase 7 (Homo sapiens) (UniProt P50613+Q96SW2); test: PROTAC activity at CDK7/CRBN in human Jurkat cells assessed as degradation of CDK7 at 0.1 uM measured after 16 hrs incubation by immunoblot analysis; format: cell-based
Outline: (§3)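 Jurkat cells exposed to CRBN-recruiting bivalent compounds at 0.1 or 1 μM for 16 h. Lysed in RIPA with protease/phosphatase inhibitors, BCA-normalized, run on 4–20% SDS-PAGE and blotted to nitrocellulose. Probed with anti-CDK7 (1:1000) and β-actin (1:5000) overnight at 4 °C, IRDye secondaries, near-infrared imaging.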

[5] = molecular target: T3, Protein cereblon/Cyclin-dependent kinase 7 (Homo sapiens); test: PROTAC activity at CDK7/CRBN in human Jurkat cells assessed as degradation of CDK7 at 1 uM measured after 16 hrs incubation by immunoblot analysis; format: cell-based; outline: as §3
CDK7/Cyclin H/MNAT1 [6] = molecular target: T1, CDK7/Cyclin H/MNAT1; test: Inhibition of recombinant GST-tagged CDK7/CycH/MAT1 (unknown origin) extracted from baculo-virus infected Sf9 insect cells assessed as inhibition constant using ATP containing 32P measured after 15 mins by Beckman liquid scintillation counter analysis; format: cell-free
CDK7/Cyclin H/MNAT1 [7] = molecular target: T1, CDK7/Cyclin H/MNAT1; test: Inhibition of CDK7/CycH/MAT1 (unknown origin); design: species or system Sf9; outline: as §1
Jurkat = test: Antiproliferative activity against human Jurkat cells assessed as cell viability measured after 72 hrs by CellTiter-Glo assay; format: functional, cell-based
Outline: (§4)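 Cells grown in RPMI 1640 with 10% heat-inactivated FBS and penicillin/streptomycin at 37 °C, 5% CO2, mycoplasma-negative. Seeded at 10^4/ml. Compounds dispensed digitally from 10 mM or 1 mM DMSO stocks, DMSO equalized, triplicate wells. After 72 h, CellTiter-Glo added for 10–15 min at room temperature and luminescence read.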

OVCAR-3 = test: Antiproliferative activity against human OVCAR-3 cells assessed as cell viability measured after 72 hrs by CellTiter-Glo assay; format: functional, cell-based; settings: OVCAR-3, 72 h; outline: as §4
SU-DHL-5 = test: Antiproliferative activity against human SU-DHL-5 cells assessed as cell viability measured after 72 hrs by CellTiter-Glo assay; format: functional, cell-based; settings: SU-DHL-5, 72 h; outline: as §4
MOLT-4 = test: Antiproliferative activity against human MOLT-4 cells assessed as cell viability measured after 72 hrs by CellTiter-Glo assay; format: functional, cell-based; settings: MOLT-4, 72 h; outline: as §4
A549 = test: Antiproliferative activity against human A549 cells assessed as cell viability measured after 72 hrs by CellTiter-Glo assay; format: functional, cell-based; settings: A549, 72 h; outline: as §4

T3 sequence (P50613 whole entry, looked up): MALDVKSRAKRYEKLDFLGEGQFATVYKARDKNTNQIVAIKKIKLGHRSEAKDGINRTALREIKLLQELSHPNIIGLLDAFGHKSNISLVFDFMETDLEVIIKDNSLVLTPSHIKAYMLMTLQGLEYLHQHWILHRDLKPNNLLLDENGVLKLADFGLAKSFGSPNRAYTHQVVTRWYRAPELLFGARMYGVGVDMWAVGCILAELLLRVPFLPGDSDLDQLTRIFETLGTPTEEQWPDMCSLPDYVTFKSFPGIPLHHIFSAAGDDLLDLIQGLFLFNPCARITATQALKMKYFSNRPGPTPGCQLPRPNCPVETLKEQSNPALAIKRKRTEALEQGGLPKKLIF
T3 sequence (Q96SW2 whole entry, looked up): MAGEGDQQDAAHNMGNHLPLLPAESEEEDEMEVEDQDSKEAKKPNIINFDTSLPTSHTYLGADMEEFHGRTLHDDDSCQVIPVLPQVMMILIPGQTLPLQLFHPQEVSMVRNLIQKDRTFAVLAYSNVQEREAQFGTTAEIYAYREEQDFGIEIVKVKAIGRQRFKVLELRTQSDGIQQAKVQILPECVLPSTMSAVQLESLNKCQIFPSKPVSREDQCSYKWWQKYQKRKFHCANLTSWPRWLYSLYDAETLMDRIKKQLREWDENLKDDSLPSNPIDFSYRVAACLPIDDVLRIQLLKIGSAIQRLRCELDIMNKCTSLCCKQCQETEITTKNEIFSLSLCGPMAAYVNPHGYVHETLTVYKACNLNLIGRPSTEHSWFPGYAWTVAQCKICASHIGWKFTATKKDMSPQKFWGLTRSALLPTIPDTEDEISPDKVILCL
T1 sequence (P51946 whole entry): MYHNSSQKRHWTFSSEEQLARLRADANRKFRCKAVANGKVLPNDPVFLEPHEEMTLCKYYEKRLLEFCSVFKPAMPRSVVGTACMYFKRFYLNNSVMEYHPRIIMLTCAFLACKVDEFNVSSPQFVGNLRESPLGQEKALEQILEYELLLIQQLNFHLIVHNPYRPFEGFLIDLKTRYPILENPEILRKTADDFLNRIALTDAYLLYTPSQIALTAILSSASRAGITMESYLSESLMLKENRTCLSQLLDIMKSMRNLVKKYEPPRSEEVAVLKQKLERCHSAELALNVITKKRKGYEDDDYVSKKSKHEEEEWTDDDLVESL
T1 sequence (P50613 whole entry): as the sequence (P50613 whole entry, looked up) above
T1 sequence (P51948 whole entry, further chain): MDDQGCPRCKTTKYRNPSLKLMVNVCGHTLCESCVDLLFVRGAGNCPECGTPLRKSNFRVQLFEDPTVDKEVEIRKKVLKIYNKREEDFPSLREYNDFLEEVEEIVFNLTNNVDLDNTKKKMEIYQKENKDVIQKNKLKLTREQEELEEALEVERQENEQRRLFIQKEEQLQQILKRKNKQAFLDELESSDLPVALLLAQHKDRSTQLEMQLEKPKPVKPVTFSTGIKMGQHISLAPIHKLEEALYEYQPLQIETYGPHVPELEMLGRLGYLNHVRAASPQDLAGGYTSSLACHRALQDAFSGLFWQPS
T2 sequence (P40337 whole entry, looked up): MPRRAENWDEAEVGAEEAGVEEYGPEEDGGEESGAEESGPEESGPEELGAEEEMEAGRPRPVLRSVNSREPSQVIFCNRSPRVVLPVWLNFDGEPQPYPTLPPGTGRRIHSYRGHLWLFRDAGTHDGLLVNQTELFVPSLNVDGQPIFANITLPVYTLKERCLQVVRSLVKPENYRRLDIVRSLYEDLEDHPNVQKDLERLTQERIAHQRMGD
T2 sequence (P50613 whole entry, looked up): as the sequence (P50613 whole entry, looked up) above

Row | Compound | IC50 (CDK7/Cyclin H/MNAT1 [1]) [nM] | Activity [2] | Activity [3] | Activity [4] | Activity [5] | also measured
1 | Cc1ncsc1-c1ccc([C@H](C)NC(=O)[C@@H]2C[C@@H](O)CN2C(=O)[C@@H](NC(=O)CCCCCNC(=O)c2ccc(C(=O)Nc3n[nH]c4c3CN(C(=O)N[C@H](CN(C)C)c3ccccc3)C4(C)C)cc2)C(C)(C)C)cc1 | 8.1 | Active | Active | – | – | –
2 | Cc1ncsc1-c1ccc([C@H](C)NC(=O)[C@@H]2C[C@@H](O)CN2C(=O)[C@@H](NC(=O)CCOCCNC(=O)c2ccc(C(=O)Nc3n[nH]c4c3CN(C(=O)N[C@H](CN(C)C)c3ccccc3)C4(C)C)cc2)C(C)(C)C)cc1 | 11.1 | Active | Active | – | – | –
3 | Cc1ncsc1-c1ccc([C@H](C)NC(=O)[C@@H]2C[C@@H](O)CN2C(=O)[C@@H](NC(=O)CCNC(=O)c2ccc(C(=O)Nc3n[nH]c4c3CN(C(=O)N[C@H](CN(C)C)c3ccccc3)C4(C)C)cc2)C(C)(C)C)cc1 | 8.7 | Active | Active | – | – | –
4 | C=CC(=O)Nc1ccc(C(=O)Nc2n[nH]c3c2CN(C(=O)N[C@@H](CN(C)C)c2ccccc2)C3(C)C)cc1 | – | – | – | – | – | Ki (CDK7/Cyclin H/MNAT1 [6]): 2.2 nM
5 | Cc1ncsc1-c1ccc([C@H](C)NC(=O)[C@@H]2C[C@@H](O)CN2C(=O)[C@@H](NC(=O)CCCCCc2ccc(C(=O)Nc3n[nH]c4c3CN(C(=O)N[C@H](CN(C)C)c3ccccc3)C4(C)C)cc2)C(C)(C)C)cc1 | – | Active | Active | – | – | –
6 | CN(C)C[C@@H](NC(=O)N1Cc2c(NC(=O)c3ccc(C(=O)NCCOCCOCCOCCNc4cccc5c4C(=O)N(C4CCC(=O)NC4=O)C5=O)cc3)n[nH]c2C1(C)C)c1ccccc1 (some centres not stated) | 17.7 | – | – | inactive | inactive | –
7 | CCC(=O)Nc1ccc(C(=O)Nc2n[nH]c3c2CN(C(=O)N[C@@H](CN(C)C)c2ccccc2)C3(C)C)cc1 | – | – | – | – | – | IC50 (CDK7/Cyclin H/MNAT1 [7]): 6.8 nM; IC50 (Jurkat): 1190 nM; IC50 (OVCAR-3): 896 nM; IC50 (SU-DHL-5): 176 nM; IC50 (MOLT-4): 598 nM; IC50 (A549): 1630 nM
8 | CN(C)C[C@@H](NC(=O)N1Cc2c(NC(=O)c3ccc(C(=O)NCCCCCCNc4cccc5c4C(=O)N(C4CCC(=O)NC4=O)C5=O)cc3)n[nH]c2C1(C)C)c1ccccc1 (some centres not stated) | 9.4 | – | – | inactive | inactive | –
9 | CN(C)C[C@@H](NC(=O)N1Cc2c(NC(=O)c3ccc(C(=O)NCCCCCOc4cccc5c4C(=O)N(C4CCC(=O)NC4=O)C5=O)cc3)n[nH]c2C1(C)C)c1ccccc1 (some centres not stated) | 9.2 | – | – | inactive | inactive | –

Further lines, with some results ahead:

Row | IC50 (CDK7/Cyclin H/MNAT1 [1]) [nM] | Activity [2] | Activity [3] | Activity [4] | Activity [5] | Compound | also measured
10 | 5.6 | Active | Active | – | – | Cc1ncsc1-c1ccc([C@H](C)NC(=O)[C@@H]2C[C@@H](O)CN2C(=O)[C@@H](NC(=O)CCCNC(=O)c2ccc(C(=O)Nc3n[nH]c4c3CN(C(=O)N[C@H](CN(C)C)c3ccccc3)C4(C)C)cc2)C(C)(C)C)cc1 | –
11 | 12.6 | Active | Active | – | – | Cc1ncsc1-c1ccc([C@H](C)NC(=O)[C@@H]2C[C@@H](O)CN2C(=O)[C@@H](NC(=O)CCCCOc2ccc(C(=O)Nc3n[nH]c4c3CN(C(=O)N[C@H](CN(C)C)c3ccccc3)C4(C)C)cc2)C(C)(C)C)cc1 | –
12 | 11.3 | – | – | inactive | inactive | CN(C)C[C@@H](NC(=O)N1Cc2c(NC(=O)c3ccc(C(=O)NCCOCCNc4cccc5c4C(=O)N(C4CCC(=O)NC4=O)C5=O)cc3)n[nH]c2C1(C)C)c1ccccc1 (some centres not stated) | –
13 | 13.4 | Active | Active | – | – | Cc1ncsc1-c1ccc(CNC(=O)C2[C@@H](O)CCN2C(=O)C(NC(=O)C2(F)CC2)C(C)(C)C)c(OCCOCCOCCNC(=O)c2ccc(C(=O)Nc3n[nH]c4c3CN(C(=O)N[C@H](CN(C)C)c3ccccc3)C4(C)C)cc2)c1 (some centres not stated) | –
14 | 6.7 | – | – | inactive | inactive | CN(C)C[C@@H](NC(=O)N1Cc2c(NC(=O)c3ccc(C(=O)NCCNc4cccc5c4C(=O)N(C4CCC(=O)NC4=O)C5=O)cc3)n[nH]c2C1(C)C)c1ccccc1 (some centres not stated) | –
15 | 6.4 | – | – | inactive | inactive | CN(C)C[C@@H](NC(=O)N1Cc2c(NC(=O)c3ccc(C(=O)NCCOCCOCCNc4cccc5c4C(=O)N(C4CCC(=O)NC4=O)C5=O)cc3)n[nH]c2C1(C)C)c1ccccc1 (some centres not stated) | –
16 | 34.4 | – | – | inactive | inactive | CN(C)C[C@@H](NC(=O)N1Cc2c(NC(=O)c3ccc(C(=O)NCCCCCCCCOc4cccc5c4C(=O)N(C4CCC(=O)NC4=O)C5=O)cc3)n[nH]c2C1(C)C)c1ccccc1 (some centres not stated) | –
17 | 8.6 | Active | Active | – | – | CC(=O)N[C@H](C(=O)N1C[C@H](O)C[C@H]1C(=O)N[C@@H](C)c1ccc(-c2scnc2C(=O)NCCCCCNC(=O)c2ccc(C(=O)Nc3n[nH]c4c3CN(C(=O)N[C@H](CN(C)C)c3ccccc3)C4(C)C)cc2)cc1)C(C)(C)C | –
18 | 13.3 | – | – | inactive | inactive | CN(C)C[C@@H](NC(=O)N1Cc2c(NC(=O)c3ccc(C(=O)NCCCCC#Cc4cccc5c4C(=O)N(C4CCC(=O)NC4=O)C5=O)cc3)n[nH]c2C1(C)C)c1ccccc1 (some centres not stated) | –
19 | 7.6 | Active | Active | – | – | Cc1ncsc1-c1ccc([C@H](C)NC(=O)[C@@H]2C[C@@H](O)CN2C(=O)[C@@H](NC(=O)CCOCCOCCNC(=O)c2ccc(C(=O)Nc3n[nH]c4c3CN(C(=O)N[C@H](CN(C)C)c3ccccc3)C4)cc2)C(C)(C)C)cc1 | –

Reference: ChEMBL document CHEMBL5608193, “Discovery of bivalent small molecule degraders of cyclin-dependent kinase 7 (CDK7)” (Eur J Med Chem, 2024)
